Here are results for 15 molecules from ChEMBL document CHEMBL2413055, “Synthesis of substituted diphenyl sulfones and their structure-activity relationship with the antagonism of 5-НТ6 receptors” (Bioorg Med Chem, 2013).

The target of one experiment is T1, 5-hydroxytryptamine receptor 6 (Homo sapiens, UniProt P50406). The experiment can be described thus: Displacement of [3H]-lysergic acid diethylamide from human 5-HT6 receptor expressed in HEK293 cell membranes after 3.5 hrs.
T1 sequence (P50406 whole entry): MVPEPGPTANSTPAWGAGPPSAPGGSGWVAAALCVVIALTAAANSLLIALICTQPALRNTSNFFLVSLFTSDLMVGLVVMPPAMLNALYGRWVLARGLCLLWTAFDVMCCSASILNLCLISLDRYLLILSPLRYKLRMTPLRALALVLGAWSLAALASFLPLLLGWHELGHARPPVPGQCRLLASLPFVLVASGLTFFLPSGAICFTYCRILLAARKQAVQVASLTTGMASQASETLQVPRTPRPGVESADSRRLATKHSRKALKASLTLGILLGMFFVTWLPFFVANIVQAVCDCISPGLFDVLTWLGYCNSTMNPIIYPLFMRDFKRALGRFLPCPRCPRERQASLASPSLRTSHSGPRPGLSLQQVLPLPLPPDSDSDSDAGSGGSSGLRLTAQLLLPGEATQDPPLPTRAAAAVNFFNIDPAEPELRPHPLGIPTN
A word on the Ki: it is the dissociation constant of the complex between target and ligand, obtained from inhibition or displacement. `Cc1cc(N2CCNCC2)c2c(c1)N(S(=O)(=O)c1ccccc1Cl)CCO2` came in with a Ki of 0.2 nM.

A further experiment deals with T1, 5-hydroxytryptamine receptor 6. The experiment can be described thus: Partial agonist activity at recombinant human 5-HT6 receptor expressed in HEK293 cells assessed as induction of intracellular cAMP production after 30 mins. It counts as functional, cell-based. On the technique in general: cAMP levels reflect the balance of adenylyl cyclase and phosphodiesterase activity.
Take `CN(C)c1cc(N2CCNCC2)ccc1S(=O)(=O)c1ccccc1`: the Activity is 17%.

For another experiment the target is unchanged. Briefly: Antagonist activity at recombinant human 5-HT6 receptor expressed in HEK293 cells assessed as 5-HT-induced intracellular cAMP production after 30 mins. It counts as functional, cell-based. A digest of the protocol:
(§1)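 Human 5-HT6R in HEK cells under a tetracycline-inducible T-REx promoter, induced with 1 µg/mL tetracycline the day before. Cells in HBSS/5 mM HEPES pH 7.4, 0.05% BSA and IBMX, about 4000 per well. IC50 from 4-parameter fit, in duplicate. Ki by Cheng-Prusoff using 5-HT EC50 measured alongside.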
Take `CN(C)c1ccccc1S(=O)(=O)c1ccccc1`: the Ki amounted to 2040 nM. `CC(=O)Nc1cc(N2CCNCC2)ccc1S(=O)(=O)c1ccccc1`: the Ki is 8.3 nM.

For the molecule `Nc1ccc(S(=O)(=O)c2ccc(N)cc2)cc1` [DAPSONE], the inhibition constant Ki is 183 nM. Regarding `Nc1cc(N2CCNCC2)ccc1S(=O)(=O)c1ccccc1`, the Ki turned out to be 1.65 nM. `CNc1cc(-c2cccnc2)ccc1S(=O)(=O)c1ccccc1`: the Ki was found to be 48.3 nM. For `Nc1ccc(S(=O)(=O)c2ccc(N)c(N)c2)cc1`, the Ki was 564 nM. Turning to `CNc1ccccc1S(=O)(=O)c1ccccc1`, the Ki amounted to 24.3 nM. Turning to `O=S(=O)(c1ccccc1)c1ccccc1` [(PHENYLSULFONYL)BENZENE], the Ki came out at 1600 nM. Consider `COc1ccccc1S(=O)(=O)c1ccccc1`, for which the Ki was found to be 866 nM.

Consider `CNc1cc(-c2ccccc2)ccc1S(=O)(=O)c1ccccc1`, for which the Ki was determined as 153 nM. Turning to `Nc1ccccc1S(=O)(=O)c1ccccc1`, the Ki was 491 nM. `CN(C)c1cc(N2CCNCC2)ccc1S(=O)(=O)c1ccccc1`: the Ki was found to be 30.1 nM. As to `O=S(=O)(c1ccccc1)c1ccc(N2CCNCC2)cc1`, the Ki was determined as 10.8 nM.

For the next experiment the target is unchanged. Briefly: Antagonist activity at 5-HT6 receptor (unknown origin). A digest of the protocol: as §1
Broadly, the IC50 is the concentration that inhibits the measured activity by half. A lower IC50 goes with inhibition by little substance. `CCNc1cc(N2CCNCC2)ccc1S(=O)(=O)c1ccccc1` gave an IC50 of 2.7 nM.
